Assay [1] has as its system Lu1. Description: Cytotoxicity against human Lu1 cells after 3 days by SRB assay. In kind it is functional. The following applies: Lu1, 72 h, read-out: ED50 (the source's name). (In general: Sulforhodamine B stains cellular protein and so reports cell mass.)
Assay [2] deals with KB. As to the kind of experiment: Cytotoxicity against human KB cells after 3 days by SRB assay. In kind it is functional. The following applies: 72 h, read-out: ED50 (the source's name).
A short description of assay [3]: Cytotoxicity against human KBVIN cells in presence of 1 ug/ml vinblastine after 3 days by SRB assay. In kind it is functional. The following applies: 72 h, read-out: ED50 (the source's name).
The nature of assay [4]: Cytotoxicity against human KBVIN cells after 3 days by SRB assay. Format: functional. The following applies: 72 h, read-out: ED50 (the source's name).
Assay [5] deals with LNCaP. As to the kind of experiment: Cytotoxicity against human LNCAP cells after 3 days by SRB assay. In kind it is functional. The following applies: 72 h, read-out: ED50 (the source's name).
Assay [6] concerns ZR-75-1. As to the kind of experiment: Cytotoxicity against human ZR-75-1 cells after 3 days by SRB assay. The following applies: ZR-75-1, 72 h, read-out: ED50 (the source's name). Format: functional.
Assay [7] concerns ASK. Description: Cytotoxicity against human ASK cells after 3 days by SRB assay. In kind it is functional, cell-based. Put shortly: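 ASK cell line: human astrocytoma.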
The test system of assay [8] is Plasmodium falciparum. As to the kind of experiment: Antimalarial activity against Plasmodium falciparum by [3H]hypoxanthine uptake. In kind it is functional, organism-based.
Assay [9] concerns the target Human immunodeficiency virus type 1 reverse transcriptase (Human immunodeficiency virus 1) (UniProt Q72547). As to the kind of experiment: Inhibition of HIV1 reverse transcriptase.

Values after ≈ are worked out from the molar mass of the structure shown. Active and inactive are the calls of the source. The calls are words filed in the database; no cut-off is given here. A value given as a limit tells only on which side of the number the result lay.

The source of these data is ChEMBL document CHEMBL1148073, “Cytotoxic diterpenoids from Isodon megathyrsus” (1994).

Regarding `Cc1c2ccncc2c(C)c2c1[nH]c1ccccc12` [ELLIPTECINE], the EC50 came out at 0.2 µg/mL (≈ 0.812 µM) in [1]; 0.04 µg/mL (≈ 0.162 µM) in assay [2]; 0.2 µg/mL in assay [3]; 0.3 µg/mL (≈ 1.22 µM) in assay [4]; 0.8 µg/mL (≈ 3.25 µM) in [5]; 0.9 µg/mL (≈ 3.65 µM) in assay [6]. Moreover, the ED50 result in assay [7] was “inactive”.
For `C=C1C(=O)[C@]23[C@H](O)[C@H]1CC[C@H]2[C@@]12CO[C@@]3(O)C[C@@H]1C(C)(C)CC[C@@H]2OC(C)=O` [RABDOCOETSIN B], the EC50 is 0.5 µg/mL (≈ 1.28 µM) in [1]; 0.3 µg/mL (≈ 0.768 µM) in assay [2]; 7.2 µg/mL in assay [3]; greater than 20 µg/mL in [4]; 0.6 µg/mL (≈ 1.54 µM) in assay [5]; 0.8 µg/mL (≈ 2.05 µM) in assay [6]. Also, in [7], the ED50 entry is “inactive”. Further, the result in [8] and in assay [9] was inactive.
With `COc1cc2c(c(OC)c1OC)-c1ccc(OC)c(=O)cc1[C@@H](NC(C)=O)CC2` [COLCHICINE], the EC50 in assay [1] stood at 0.2 µg/mL (≈ 0.501 µM); in assay [2] it was 0.2 µg/mL (≈ 0.501 µM); in [3], 0.6 µg/mL; in assay [4], 3.5 µg/mL (≈ 8.76 µM); in assay [5], 0.06 µg/mL (≈ 0.15 µM); in [6], 0.1 µg/mL (≈ 0.25 µM). For the same compound, in [7], the ED50 result is “Active”.
Regarding `C=C1C(=O)[C@]23C[C@H]1C[C@H](O)[C@H]2[C@@]12CO[C@@]3(O)C[C@@H]1C(C)(C)CC[C@@H]2O` [RABDOCOETSIN C], the EC50 is 0.4 µg/mL (≈ 1.15 µM) in assay [1]; 0.6 µg/mL (≈ 1.72 µM) in assay [2]; greater than 20 µg/mL in [3]; greater than 20 µg/mL in assay [4]; 0.7 µg/mL (≈ 2.01 µM) in [5]; 1 µg/mL (≈ 2.87 µM) in assay [6]. The ED50 result in assay [7] is “inactive”. Besides, the result in assay [8] and in assay [9] was inactive.
As for `C=C1C(=O)[C@]23[C@H](O)[C@H]1CC[C@H]2[C@@]12CO[C@@]3(O)C[C@@H]1C(C)(C)CC[C@@H]2O` [MEGATHYRIN A], the EC50 in [1] came out at 3.4 µg/mL (≈ 9.76 µM); in assay [2], 1.1 µg/mL (≈ 3.16 µM); in [3], 8.9 µg/mL; in assay [4], 19.1 µg/mL (≈ 54.8 µM); in assay [5], 1.8 µg/mL (≈ 5.17 µM); in [6] it was 1.8 µg/mL (≈ 5.17 µM). Further, the ED50 entry in assay [7] was “inactive”. The result in assay [8] and in assay [9] was inactive.
In the case of `C=C1C(=O)[C@]23C[C@H]1C[C@H](OC(C)=O)[C@H]2[C@@]12CO[C@@]3(O)C[C@@H]1C(C)(C)CC[C@@H]2O` [RABDOCOETSIN D], the EC50 was determined as 0.9 µg/mL (≈ 2.3 µM) in [1]; 0.5 µg/mL (≈ 1.28 µM) in [2]; 12.1 µg/mL in assay [3]; 9.5 µg/mL (≈ 24.3 µM) in assay [4]; 0.8 µg/mL (≈ 2.05 µM) in assay [5]; 0.8 µg/mL (≈ 2.05 µM) in [6]. For the same compound, in assay [7], the ED50 result was “inactive”. Moreover, the outcome in assay [8] and in assay [9] was inactive.
